Assay results taken from ChEMBL document CHEMBL4028850, “Identification and Optimization of Pyrrolo[3,2-d]pyrimidine Toll-like Receptor 7 (TLR7) Selective Agonists for the Treatment of Hepatitis B” (J Med Chem, 2017).

What was measured:
[1] = tested on: Liver; experiment: Drug level in Sprague-Dawley rat liver at […], iv or 10 mg/kg, po; format: ADME, organism-based; settings: in vivo, BLD = below limit of detection
[2] = Tmax in cynomolgus monkey at 10 mg/kg administered via oral gavage measured up to 72 hrs post dose; format: ADME, organism-based, Macaca fascicularis; settings: in vivo
Summary of the method: (§1)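 Cynomolgus monkeys (five per dose) given single oral gavage doses of 1, 3 or 10 mg/kg; dose levels in different animals, staggered by 3 days. Blood sampled pre-dose and at 0.25, 0.5, 1, 2, 4, 8, 24, 48 and 72 h for plasma compound levels, cytokines (ELISA or Luminex) and gene expression (microarray); clinical signs, body weight and temperature monitored.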

[3] = Cmax in C57Bl/6 mouse liver at 0.3 mg/kg, po measured after 0.5 hrs by LC-MS analysis; format: ADME, organism-based; set-up: dose 0.3 mg/kg, route oral
Summary of the method: (§2)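 Female fasted C57Bl/6 mice, nine per dose, got a single oral dose of 0.3, 1, 3 or 10 mg/kg. Blood was drawn at 0.5 h. Three mice per group were sacrificed at 1, 2 or 4 h for plasma and liver compound levels by LC-MS, and mean maximum levels are reported.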

[4] = AUC (0 to last) in cynomolgus monkey at 3 mg/kg administered via oral gavage measured up to 72 hrs post dose; format: ADME, organism-based, Macaca fascicularis; set-up: dose 3 mg/kg, time 0 - last, route oral; settings: in vivo
[5] = Cmax in Sprague-Dawley rat at […], iv or 10 mg/kg, po measured after 1 hr post dose; format: ADME, organism-based; settings: in vivo
[6] = Cmax in guinea pig up to […], iv; format: ADME, organism-based, Cavia porcellus; set-up: dose 4.9 mg/kg, route intravenous; settings: in vivo
[7] = Cmax in cynomolgus monkey at 3 mg/kg administered via oral gavage measured up to 72 hrs post dose; format: ADME, organism-based, Macaca fascicularis; set-up: dose 3 mg/kg, route oral; settings: in vivo
[8] = Intrinsic clearance in human hepatocytes assessed per million cells at 1 uM up to 120 mins; format: ADME, cell-based, Hepatocyte; settings: read-out: CLH
[9] = Plasma concentration in dog at 1 mg/kg, po measured after 4 hrs post dose; format: ADME, organism-based, Canis lupus familiaris
[10] = Tmax in cynomolgus monkey at 1 to 10 mg/kg administered via oral gavage measured up to 72 hrs post dose; format: ADME, organism-based, Macaca fascicularis; settings: in vivo; summary of the method: as §1
[11] = Cmax in C57Bl/6 mouse plasma at 10 mg/kg, po measured after 0.5 hrs by LC-MS analysis; format: ADME, organism-based; set-up: dose 10 mg/kg, route oral; summary of the method: as §2
[12] = Tmax in dog at 1 mg/kg, po; format: ADME, organism-based, Canis lupus familiaris; settings: in vivo
[13] = Cmax in cynomolgus monkey at 1 mg/kg administered via oral gavage measured up to 72 hrs post dose; format: ADME, organism-based, Macaca fascicularis; set-up: dose 1 mg/kg, route oral; settings: in vivo
[14] = Intrinsic clearance in cynomolgus monkey liver microsomes at 1 uM after 60 mins; format: ADME, Macaca fascicularis, microsome; settings: read-out: CLH
[15] = Intrinsic clearance in human liver microsomes at 1 uM after 60 mins; format: ADME, microsome; settings: read-out: CLH
[16] = Intrinsic clearance in dog liver microsomes at 1 uM after 60 mins; format: ADME, Canis lupus familiaris, microsome; settings: read-out: CLH
[17] = Cmax in C57Bl/6 mouse plasma at 3 mg/kg, po measured after 0.5 hrs by LC-MS analysis; format: ADME, organism-based; set-up: dose 3 mg/kg, route oral; summary of the method: as §2
[18] = Intrinsic clearance in dog hepatocytes assessed per million cells at 1 uM up to 120 mins; format: ADME, cell-based, Canis lupus familiaris, Hepatocyte; settings: read-out: CLH
[19] = tested on: Rattus norvegicus; experiment: Drug level in Sprague-Dawley rat systemic circulation at […], iv or 10 mg/kg, po; format: ADME, organism-based; settings: in vivo, BLD = below limit of detection
[20] = tested on: MDR1; experiment: Apparent permeability across apical to basolateral side in MDCK cells expressing human MDR1 at 5 uM by LC-MS/MS analysis; format: ADME, cell-based, Canis lupus familiaris; settings: dog
Summary of the method: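 MDCK cells transfected with human MDR1 were grown as confluent monolayers. 5 µM compound was added apically or basolaterally, with or without the P-gp inhibitor GF120918. Appearance on the opposite side was measured by LC-MS/MS to give Papp; efflux ratio = B→A/A→B without inhibitor.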

[21] = Cmax in C57Bl/6 mouse liver at 10 mg/kg, po measured after 0.5 hrs by LC-MS analysis; format: ADME, organism-based; set-up: dose 10 mg/kg, route oral; summary of the method: as §2
[22] = Intrinsic clearance in cynomolgus monkey hepatocytes assessed per million cells at 1 uM up to 120 mins; format: ADME, cell-based, Macaca fascicularis, Hepatocyte; settings: read-out: CLH
[23] = Intrinsic clearance in mouse liver microsomes at 1 uM after 60 mins; format: ADME, microsome; settings: read-out: CLH
[24] = Cmax in C57Bl/6 mouse plasma at 0.3 mg/kg, po measured after 0.5 hrs by LC-MS analysis; format: ADME, organism-based; set-up: dose 0.3 mg/kg, route oral; summary of the method: as §2
[25] = Tmax in cynomolgus monkey at 3 mg/kg administered via oral gavage measured up to 72 hrs post dose; format: ADME, organism-based, Macaca fascicularis; settings: in vivo; summary of the method: as §1
[26] = AUC (0 to last) in cynomolgus monkey at 10 mg/kg administered via oral gavage measured up to 72 hrs post dose; format: ADME, organism-based, Macaca fascicularis; set-up: dose 10 mg/kg, route oral, time 0 - last; settings: in vivo
[27] = Cmax in C57Bl/6 mouse liver at 3 mg/kg, po measured after 0.5 hrs by LC-MS analysis; format: ADME, organism-based; set-up: dose 3 mg/kg, route oral; summary of the method: as §2
[28] = Intrinsic clearance in rat liver microsomes at 1 uM after 60 mins; format: ADME, microsome; settings: read-out: CLH
[29] = Cmax in C57Bl/6 mouse plasma at 1 mg/kg, po measured after 0.5 hrs by LC-MS analysis; format: ADME, organism-based; set-up: dose 1 mg/kg, route oral; summary of the method: as §2
[30] = Cmax in C57Bl/6 mouse liver at 1 mg/kg, po measured after 0.5 hrs by LC-MS analysis; format: ADME, organism-based; set-up: dose 1 mg/kg, route oral; summary of the method: as §2
[31] = Intrinsic clearance in rat hepatocytes assessed per million cells at 1 uM up to 120 mins; format: ADME, cell-based, Hepatocyte; settings: read-out: CLH
[32] = Tmax in C57Bl/6 mouse plasma at 0.3 to 10 mg/kg, po by LC-MS analysis; format: ADME, organism-based
Summary of the method: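 Healthy fasted female C57Bl/6 mice, groups of 9, single oral dose 0.3, 1, 3 or 10 mg/kg. Blood at 0.5 h; three mice per group killed at 1, 2 or 4 h for plasma and liver compound (LC-MS) and ISG expression by RT-qPCR as fold change versus vehicle.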

[33] = Intrinsic clearance in mouse hepatocytes assessed per million cells at 1 uM up to 120 mins; format: ADME, cell-based, Hepatocyte; settings: read-out: CLH
[34] = Cmax in cynomolgus monkey at 10 mg/kg administered via oral gavage measured up to 72 hrs post dose; format: ADME, organism-based, Macaca fascicularis; set-up: dose 10 mg/kg, route oral; settings: in vivo
[35] = Activation of NFkappaB (unknown origin) expressed in HEK293 cells after 6 hrs luciferase reporter gene assay; format: cell-based; settings: human
Summary of the method: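 HEK293 cells were transfected with the NFκB-luciferase reporter alone, with no TLR vector, to detect direct NFκB activation.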

[36] = Ratio of drug uptake in liver to plasma in C57Bl/6 mouse at 0.3 to 10 mg/kg, po by LC-MS analysis; format: ADME, organism-based
Summary of the method: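 Healthy fasted female C57Bl/6 mice, 9 per dose group, given a single oral dose of 0.3, 1, 3 or 10 mg/kg. Blood taken at 0.5 h. At 1, 2 or 4 h, three mice per group were sacrificed and plasma and liver compound levels were measured by LC-MS.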

[37] = Tmax in cynomolgus monkey at 1 mg/kg administered via oral gavage measured up to 72 hrs post dose; format: ADME, organism-based, Macaca fascicularis; settings: in vivo; summary of the method: as §1
[38] = Cmax in dog at 1 mg/kg, po; format: ADME, organism-based, Canis lupus familiaris; set-up: dose 1 mg/kg, route oral; settings: in vivo
[39] = Oral bioavailability in cynomolgus monkey at 1 to 10 mg/kg administered via gavage measured up to 72 hrs post dose; format: ADME, organism-based, Macaca fascicularis; settings: in vivo

## Cc1cc(COc2nc(N)nc3ccn(Cc4ccccn4)c23)no1
[1]
  Drug uptake: Bld
[2]
  Tmax: 30 to 120 min
[3]
  Cmax: 6.8 ng/g
[4]
  AUC(0-t) at 72 h: 26.7 ng·h/mL
[5]
  Cmax: 314 ng/mL
[6]
  Cmax: 9700 ng/mL
[7]
  Cmax: 11.2 ng/mL
[8]
  hepatocyte CLint at 1 µM: 6 µL/min/1e6 cells
[9]
  concentration at 4 h: 10 ng/mL
[10]
  Tmax: 15 to 120 min
[11]
  Cmax: 72.9 ng/mL
[12]
  Tmax: 30 min
[13]
  Cmax: 4.12 ng/mL
[14]
  microsomal CLint at 1 µM: 87 µL/min/mg
[15]
  microsomal CLint at 1 µM: 25 µL/min/mg
[16]
  microsomal CLint at 1 µM: 44 µL/min/mg
[17]
  Cmax: 2.8 ng/mL
[18]
  hepatocyte CLint at 1 µM: 7 µL/min/1e6 cells
[19]
  Drug uptake: Bld
[20]
  Papp A→B at 5 µM: 41 ×10⁻⁶ cm/s
[21]
  Cmax: 152 ng/g
[22]
  hepatocyte CLint at 1 µM: 80 µL/min/1e6 cells
[23]
  microsomal CLint at 1 µM: 55 µL/min/mg
[24]
  Cmax: 3.7 ng/mL
[25]
  Tmax: 30 to 120 min
[26]
  AUC(0-t) at 72 h: 57.5 ng·h/mL
[27]
  Cmax: 23 ng/g
[28]
  microsomal CLint at 1 µM: > 346 µL/min/mg
[29]
  Cmax: 7.1 ng/mL
[30]
  Cmax: 6.3 ng/g
[31]
  hepatocyte CLint at 1 µM: > 277 µL/min/1e6 cells
[32]
  Tmax: 30 to 60 min
[33]
  hepatocyte CLint at 1 µM: 19 µL/min/1e6 cells
[34]
  Cmax: 23.4 ng/mL
[35]
  MEC: > 25 µM
[36]
  Kp: 2
[37]
  Tmax: 60 to 120 min
[38]
  Cmax: 125 ng/mL
[39]
  bioavailability: < 1%
